This is an account of results in ChEMBL document CHEMBL1781962, “Development of Fluorescent Ligands for the Human 5-HT1A Receptor” (ACS Med Chem Lett, 2010).

For assay [1], the target named is T1, 5-hydroxytryptamine receptor 1A (Homo sapiens, UniProt P08908).
T1 sequence (P08908 whole entry): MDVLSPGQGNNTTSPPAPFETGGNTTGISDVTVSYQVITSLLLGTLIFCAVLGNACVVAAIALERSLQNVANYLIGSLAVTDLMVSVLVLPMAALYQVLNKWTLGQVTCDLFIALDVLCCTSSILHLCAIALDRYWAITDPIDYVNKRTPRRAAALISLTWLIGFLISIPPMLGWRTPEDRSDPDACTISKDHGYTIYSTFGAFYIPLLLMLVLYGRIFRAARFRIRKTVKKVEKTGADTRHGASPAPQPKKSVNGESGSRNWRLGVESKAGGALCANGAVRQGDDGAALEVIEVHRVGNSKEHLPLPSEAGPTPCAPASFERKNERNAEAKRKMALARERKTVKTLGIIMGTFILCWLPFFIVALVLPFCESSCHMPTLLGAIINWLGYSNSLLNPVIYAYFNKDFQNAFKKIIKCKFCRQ
As to the kind of experiment: Displacement of [3H]8-OH-DPAT from human 5HT1A receptor expressed in EBNA gene-positive HEK293 cells after 120 mins. In kind it is cell-based. An outline of the steps: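 Radioligand competition binding with [3H]-8-hydroxy-DPAT on membranes from transfected HEK-293 EBNA cells expressing h5-HT1AR. Buffer was 50 mM Tris-HCl, 0.5 mM MgSO4, pH 7.4. Ki was obtained from IC50 by the Cheng-Prusoff equation. Values are means ± SEM of 2–4 independent experiments, each run in triplicate.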
(Displacement assays read how much labelled ligand stays bound in the presence of the test substance.)

Assay [2] deals with 5-hydroxytryptamine receptor 5A (Homo sapiens) (UniProt P47898). The experiment in a line: Binding affinity to human 5HT5A receptor at 1 uM by radioligand displacement assay. An outline of the steps: (§1)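 Selectivity screen by radioligand binding at the 5-HT2A, 5-HT4e, 5-HT5a, 5-HT6 and 5-HT7 receptors. Test compound was used at a single concentration of 1 μM. Read-out was percent displacement of the corresponding radioligand.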

Assay [3] has as its target 5-hydroxytryptamine receptor 2A (Homo sapiens) (UniProt P28223). As to the kind of experiment: Binding affinity to human 5HT2A receptor at 1 uM by radioligand displacement assay. A digest of the protocol:
as §1

Assay [4] addresses 5-hydroxytryptamine receptor 4 (Homo sapiens) (UniProt Q13639). As to the kind of experiment: Binding affinity to human 5-HT4e receptor at 1 uM by radioligand displacement assay. A digest of the protocol:
as §1

For assay [5], the target named is 5-hydroxytryptamine receptor 7 (Homo sapiens) (UniProt P34969). The experiment in a line: Displacement of [3H]LSD from human 5HT7 receptor expressed in HEK293 cells at 1 uM after 120 mins by scintillation counting. In kind it is cell-based. A digest of the protocol: as §1
Assay [6] addresses T1, 5-hydroxytryptamine receptor 1A. The experiment in a line: Binding affinity to human 5HT1A receptor expressed in HEK-293 EBNA cell membranes by [3H]-8-hydroxy-DPAT radioligand binding.
Assay [7] has as its target 5-hydroxytryptamine receptor 6 (Homo sapiens) (UniProt P50406). As to the kind of experiment: Displacement of [3H]LSD from human 5HT6 receptor expressed in HEK293 cells after 120 mins by radioligand displacement assay. In kind it is cell-based. A digest of the protocol:
as §1

Structures are written as SMILES. The source made the active and inactive calls. The calls are words filed in the database; no cut-off is given here. Some results are limits rather than exact numbers.

5-hydroxytryptamine receptor 5A (Homo sapiens), sequence (P47898 whole entry): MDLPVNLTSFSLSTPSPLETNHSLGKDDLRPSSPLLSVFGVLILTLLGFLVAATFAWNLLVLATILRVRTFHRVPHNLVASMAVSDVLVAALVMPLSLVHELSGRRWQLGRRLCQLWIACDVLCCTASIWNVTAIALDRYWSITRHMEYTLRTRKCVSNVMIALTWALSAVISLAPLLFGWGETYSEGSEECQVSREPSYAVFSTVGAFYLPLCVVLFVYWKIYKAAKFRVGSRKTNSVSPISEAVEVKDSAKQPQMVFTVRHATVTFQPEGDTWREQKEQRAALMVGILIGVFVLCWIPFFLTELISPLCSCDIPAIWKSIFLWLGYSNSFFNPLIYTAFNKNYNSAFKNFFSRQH
5-hydroxytryptamine receptor 7 (Homo sapiens), sequence (P34969 whole entry): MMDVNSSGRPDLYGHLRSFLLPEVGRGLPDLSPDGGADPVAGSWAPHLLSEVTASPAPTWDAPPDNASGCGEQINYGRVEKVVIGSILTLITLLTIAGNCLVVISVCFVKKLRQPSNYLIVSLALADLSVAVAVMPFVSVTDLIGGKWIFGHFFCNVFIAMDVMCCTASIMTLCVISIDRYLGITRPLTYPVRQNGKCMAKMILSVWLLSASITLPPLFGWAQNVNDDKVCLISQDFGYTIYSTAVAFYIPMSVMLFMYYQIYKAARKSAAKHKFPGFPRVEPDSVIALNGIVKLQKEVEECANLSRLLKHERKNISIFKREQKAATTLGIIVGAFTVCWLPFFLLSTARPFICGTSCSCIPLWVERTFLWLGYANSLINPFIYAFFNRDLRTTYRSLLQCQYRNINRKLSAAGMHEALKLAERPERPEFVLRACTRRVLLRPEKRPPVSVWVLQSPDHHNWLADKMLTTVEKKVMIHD
5-hydroxytryptamine receptor 2A (Homo sapiens), sequence (P28223 whole entry): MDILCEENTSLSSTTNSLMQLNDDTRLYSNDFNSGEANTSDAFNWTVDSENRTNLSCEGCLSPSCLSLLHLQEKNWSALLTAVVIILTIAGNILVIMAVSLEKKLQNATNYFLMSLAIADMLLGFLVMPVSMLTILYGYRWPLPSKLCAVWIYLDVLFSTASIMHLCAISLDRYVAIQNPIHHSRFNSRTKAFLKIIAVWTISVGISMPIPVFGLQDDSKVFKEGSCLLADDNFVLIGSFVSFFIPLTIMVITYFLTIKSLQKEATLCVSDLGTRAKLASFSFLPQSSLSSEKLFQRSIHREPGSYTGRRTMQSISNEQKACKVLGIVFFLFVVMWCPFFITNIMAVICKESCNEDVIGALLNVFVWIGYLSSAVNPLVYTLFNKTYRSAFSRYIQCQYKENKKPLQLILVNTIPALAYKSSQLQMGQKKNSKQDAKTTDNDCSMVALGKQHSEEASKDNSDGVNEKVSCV
5-hydroxytryptamine receptor 6 (Homo sapiens), sequence (P50406 whole entry): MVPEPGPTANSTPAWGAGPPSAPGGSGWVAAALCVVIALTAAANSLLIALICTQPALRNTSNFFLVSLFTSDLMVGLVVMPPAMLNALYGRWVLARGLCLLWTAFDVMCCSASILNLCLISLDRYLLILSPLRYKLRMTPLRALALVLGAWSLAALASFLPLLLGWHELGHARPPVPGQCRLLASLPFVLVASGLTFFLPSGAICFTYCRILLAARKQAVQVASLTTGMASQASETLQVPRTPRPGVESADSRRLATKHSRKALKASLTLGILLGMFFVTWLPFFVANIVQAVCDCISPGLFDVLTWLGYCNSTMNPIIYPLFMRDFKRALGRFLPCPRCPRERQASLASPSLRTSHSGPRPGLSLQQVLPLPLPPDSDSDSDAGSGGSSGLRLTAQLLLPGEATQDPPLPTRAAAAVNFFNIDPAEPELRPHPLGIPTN
5-hydroxytryptamine receptor 4 (Homo sapiens), sequence (Q13639 whole entry): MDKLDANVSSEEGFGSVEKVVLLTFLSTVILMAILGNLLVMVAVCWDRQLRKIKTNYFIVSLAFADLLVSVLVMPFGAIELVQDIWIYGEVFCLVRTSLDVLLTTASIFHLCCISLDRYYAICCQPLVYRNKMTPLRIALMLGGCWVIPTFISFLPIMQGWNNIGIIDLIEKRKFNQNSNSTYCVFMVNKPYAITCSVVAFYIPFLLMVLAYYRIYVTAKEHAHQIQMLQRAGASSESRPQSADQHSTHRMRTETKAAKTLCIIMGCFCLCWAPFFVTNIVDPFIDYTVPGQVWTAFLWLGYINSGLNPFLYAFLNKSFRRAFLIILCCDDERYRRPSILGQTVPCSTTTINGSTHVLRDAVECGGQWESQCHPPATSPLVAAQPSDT

The Ki is a dissociation constant, usually derived from enzyme kinetics or from competition with a known ligand. Higher therefore signals a looser hold on the target. `COc1ccccc1N1CCN(CCCCN2C(=O)N3CCCC3(CCCCNCCCCCNS(=O)(=O)c3cccc4c(N(C)C)cccc34)C2=O)CC1` (stereo not drawn): the inhibition constant Ki in assay [1] amounted to 9 nM.

For the compound `COc1ccccc1N1CCN(CCCCN2C(=O)N3CCCC3(CCNCCCCCNS(=O)(=O)c3cccc4c(N(C)C)cccc34)C2=O)CC1` (stereo not drawn), in assay [1], the Ki was 7 nM.

Regarding `CN(C)c1cccc2c(S(=O)(=O)NCCCCC34CCCN3C(=O)N(CCCCN3CCN(c5cccc6ccccc56)CC3)C4=O)cccc12` (stereo not drawn), the Activity in assay [2], in assay [3] and in assay [5] was > 80% in each case. Further, the result in assay [4] and in assay [7] was inactive. Further, the Ki in assay [1] is 2 nM; in assay [6], 38 nM.

For `CN(C)c1cccc2c(S(=O)(=O)N3CCN(CCCCN4C(=O)C5CCCN5C4=O)CC3)cccc12` (stereo not drawn), in assay [1], the Ki was > 1000 nM.

Consider `COc1ccccc1N1CCN(CCCCN2C(=O)N3CCCC3(CCCCNS(=O)(=O)c3cccc4c(N(C)C)cccc34)C2=O)CC1` (stereo not drawn), for which, in assay [1], the affinity corresponds to a Ki of 11 nM.

In assay [1], `COc1ccccc1N1CCN(CCCCN2C(=O)C3CCCN3C2=O)CC1` (stereo not drawn) had a Ki of 5.5 nM.

In the case of `CN(C)S(=O)(=O)c1ccc2c(N3CCN(CCCCN4C(=O)C5CCCN5C4=O)CC3)cccc2c1` (stereo not drawn), affinity in assay [1] was put at a Ki of 98 nM.

Take `CN(C)S(=O)(=O)c1ccc2cccc(N3CCN(CCCCN4C(=O)C5CCCN5C4=O)CC3)c2c1` (stereo not drawn): in assay [1], the inhibition constant (Ki) came to 2.4 nM.

`CN(C)S(=O)(=O)c1cccc2c(N3CCN(CCCCN4C(=O)C5CCCN5C4=O)CC3)cccc12` (stereo not drawn) registered an inhibition constant Ki in assay [1] of 350 nM.

`O=C1C2CCCN2C(=O)N1CCCCN1CCN(c2cccc3ccccc23)CC1` (stereo not drawn): in assay [1], the affinity corresponds to a Ki of 2.4 nM.

In turn, `COc1ccccc1N1CCN(CCCCN2C(=O)N3CCCC3(CCCCCCCNS(=O)(=O)c3cccc4c(N(C)C)cccc34)C2=O)CC1` (stereo not drawn) returned a Ki in assay [1] of 15 nM.

`CN(C)c1cccc2c(S(=O)(=O)NCCCCCCCC34CCCN3C(=O)N(CCCCN3CCN(c5cccc6ccccc56)CC3)C4=O)cccc12` (stereo not drawn) gave a Ki in assay [1] of 5 nM.
